Rev-RRE block = HIV-1 Rev-RRE binding inhibitors, primary screen, biochemical, FRET, protein-RNA interaction. P05866. Rev peptide-RRE RNA binding. inhibition, % at 8 µM. hit rate 0.79% among 97,000. AID 704, 2007;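 active = inhibition above the screen-wide mean plus 3 SD, cut at about 35% in these data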;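 also: 0% = median DMSO wells and 100% = median Neomycin B control wells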
Target sequence (P05866 whole entry, looked up): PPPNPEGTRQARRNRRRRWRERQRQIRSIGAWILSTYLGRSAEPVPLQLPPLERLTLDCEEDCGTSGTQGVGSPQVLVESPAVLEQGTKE
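Material: labelled RRE RNA duplex and labelled Rev peptide / Buffer or medium: HEPES pH 7.5 salt buffer with EDTA / Compound dosing: single point, 8 µM final nominal compound concentration / Benchmarks: DMSO low control, neomycin B high control / Timing: 5 min preincubation and 15 min binding, 25 °C / Technique: FRET fluorescence readout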
Cav3 T inh = Cav3.2 calcium influx blockers – cell-based, Fluo-4 calcium fluorescence, FDSS, MLSMR library, primary screen; Voltage-dependent T-type calcium channel subunit alpha-1H (Homo sapiens), O95180; Cav3.2-expressing cells; hits give low values; B-score at 10 µM; hit rate 4% among 100,000; AID 449739, 2010;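 active = single-dose well whose peak fluorescence ratio is a statistical outlier from its plate by either plate-standardised score or position-corrected B-score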
CYP2C9 activ = human CYP2C9 activators, primary screen, biochemical, luminescence. Cytochrome P450 2C9 (Homo sapiens), P11712. recombinant CYP2C9, luciferin-H conversion; hits give high values; factor 1 = untreated enzyme, 0 = blocked. activation factor at 5 µM. hit rate 1.4% among 96,000. AID 1024, 2008;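 active = activation factor of 2 or more for CYP2C9 at a 5 µM dose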;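 also: 0 = sulfaphenazole-blocked wells and 1 = vehicle-only wells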
CYP2C19 inhib = blockers of cytochrome P450 2C19 activity – biochemical, luminescence, ADME assay, primary screen; AID 778, 2007; CYP2C19 Supersomes, luciferin-H EGE luminescence, 30 min; hit rate 21% among 96,000; P33261; inhibition, % at 5 µM;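 active = CYP2C19 inhibition above a set limit at 5 µM in the primary screen, cut at about 50% in these data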;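 also: plate controls were negative control wells for no effect and 2.5 mM tranylcypromine positive control for full effect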
CYP2C9 inh = blockers of cytochrome P450 2C9 activity – biochemical, luminescence, ADME assay, primary screen | P11712 | inhibition, % at 5 µM | hit rate 20% among 96,000 | CYP2C9 Supersomes, luciferin-H conversion;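 active = blocking of liver enzyme CYP2C9 beyond about 50% at 5 µM, limit read from the data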
CYP2C19 act = human CYP2C19 activators, primary screen, biochemical, luminescence. Cytochrome P450 2C19 (Homo sapiens), P33261. activation factor at 5 µM. 96,000 tested, under 10 active. AID 1025, 2008. recombinant CYP2C19, luciferin-H EGE luminescence; hits give high values; 0 = fully inhibited enzyme, 1 = untreated enzyme;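 active = activation factor of at least 2 at 5 µM in the primary screen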;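 also: 0 = wells with 2.5 mM tranylcypromine and 1 = vehicle-only wells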
* = called active by the depositor; · = no result given. Most compounds without a hit are left out; they make up all but 27% or so of the library.

SMILES	Rev-RRE block	Cav3 T inh	CYP2C9 activ	CYP2C19 inhib	CYP2C9 inh	CYP2C19 act
O=C(CCCCCN1C(=O)c2ccccc2C1=O)Nc1ccc2c(c1)OCCO2	4	-0.028	0.2	71*	76*	0.3
CC(NC(=O)CCc1ccc(S(=O)(=O)NC2CCCCC2)cc1)c1ccccc1 (configuration not stated)	9	-0.045	0.2	96*	79*	0
O=C(OCCN(CCOC(=O)c1ccncc1)S(=O)(=O)c1cccs1)c1ccncc1	2	0.68	0	99*	100*	0
O=C(Nc1ccc(-c2nc3ccccc3[nH]2)cc1)c1ccco1	·	1.3	0.6	66*	39	0.3
N#Cc1cn(CCOc2ccccc2F)c2ccccc12	12	-2.7	0	98*	100*	0
COc1ccc(NCc2nnc(SCC(=O)c3ccc(OC)cc3)o2)cc1	-1	1.1	2*	22	-101	0.8
O=C(OCC#CCSc1nnc(-c2cccc3ccccc23)o1)c1ccco1	7	·	2.1*	2	-107	1
CCCc1nc2ccc(NC(=O)NCCC(=O)OCC)cc2c(=O)n1Cc1cccc(Cl)c1	-7	-0.97	0.9	11	12	0.9
CO/N=C/c1ccc(Sc2ccccc2)c([N+](=O)[O-])c1	17	-0.31	0.3	16	74*	0.8
O=C1C2C3C=CC(C3)C2C(=O)N1Cc1cccnc1 (configuration not stated)	2	0.081	1	-6	3	1.1
COc1cc(NC(=O)CN(c2ccc(C)cc2)S(=O)(=O)c2c(C)n[nH]c2C)cc(OC)c1	12	-1	0.2	82*	84*	0.2
COc1ccc(N2CCN(C(=O)C(CCSC)N=C3NS(=O)(=O)c4ccccc43)CC2)cc1 (configuration not stated)	1	0.03	0.7	12	33	0.9
Cc1nc2c(ccc3nc(NC(=O)c4ccc5c(c4)OCCO5)sc32)s1	-1	-0.21	0.4	15	63*	0.8
C=CCC(CC=C)(NC(=O)c1ccccc1)c1ccccc1	-1	-1.2	0.8	45	19	0.5
O=C(CSc1ncc(-c2ccc(F)cc2)n1Cc1ccco1)Nc1nccs1	0	-0.2	0.9	8	9	0.9
N=c1c2c(-c3ccccc3)c(-c3ccccc3)n(Cc3ccco3)c2ncn1CCN1CCOCC1	18	-11*	0.8	21	16	0.8
CCOC(=O)C1=C(C)N(C)C(=O)NC1c1ccccc1OC (configuration not stated)	0	0.1	0.9	28	14	0.7
N#Cc1cc(N)ccc1Sc1ccc(Cl)cc1	8	-3.6	1.9	50	-87	0.5
N#CCCN1CCN(C(=S)c2ccc(-c3cccc(Cl)c3)o2)CC1	0	-1.2	0.7	93*	32	0.1
O=C(NCc1cccnc1)c1nnc(Cc2ccc(F)cc2)o1	·	·	0.8	78*	20	0.2
CCOc1ccc(C(c2c(C)[nH][nH]c2=O)c2c(C)[nH][nH]c2=O)cc1OC	-3	0.35	0.7	14	29	0.9
c1ccc(N2CCN(c3nc4ccccc4n4cnnc34)CC2)cc1	5	-2.5	0.5	65*	49	0.3
COc1ccc(CCNC(=O)CS(=O)Cc2nc(-c3cccs3)oc2C)cc1OC (configuration not stated)	3	0.78	0.9	-1	8	1
Cc1ccc(NC(=O)CSc2nnc(-c3ccncc3)o2)cc1	7	·	0.5	98*	51*	0
COc1ccc(NC2=NCC(=O)N2c2ccccc2F)c(OC)c1	10	-0.44	1	39	-2	0.6
O=C(CCS(=O)(=O)c1cccc2nsnc12)NC1CCCCC1	4	0.85	1.2	25	-18	0.8
Cc1ccc(S(=O)(=O)Nc2nc3ccccc3nc2NCc2ccco2)cc1	46*	-2.5	0	19	99*	0.8
